Target: T1, human ERO1α (Homo sapiens, UniProt Q96HE7, C104A/C131A/C166A)
T1 sequence (Q96HE7 22-468 C104A/C131A/C166A): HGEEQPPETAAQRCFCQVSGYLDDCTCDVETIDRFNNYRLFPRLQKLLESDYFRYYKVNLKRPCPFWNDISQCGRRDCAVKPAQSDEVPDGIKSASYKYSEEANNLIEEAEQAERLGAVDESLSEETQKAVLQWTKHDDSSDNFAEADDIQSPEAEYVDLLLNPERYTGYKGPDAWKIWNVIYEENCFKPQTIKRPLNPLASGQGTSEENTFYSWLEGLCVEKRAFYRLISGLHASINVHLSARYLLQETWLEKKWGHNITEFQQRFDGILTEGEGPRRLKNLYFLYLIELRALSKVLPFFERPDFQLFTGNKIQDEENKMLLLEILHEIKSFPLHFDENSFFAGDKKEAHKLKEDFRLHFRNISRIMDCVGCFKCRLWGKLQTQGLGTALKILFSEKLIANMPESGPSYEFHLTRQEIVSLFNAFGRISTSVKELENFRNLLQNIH
Assay: Recombinant ERO1α enzyme assay
Type: biochemical
Conditions: up to 200 µM; FAD covalent modifiers
In short: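 Hyperactive human ERO1α (a.a. 22-468, C104A/C131A/C166A) and human PDI (a.a. 18-479) were used, each at 0.0625 mg/mL, with rising test compound concentrations. Activity was quantified by Amplex Red. Data are mean ± S.D. of 3 independent experiments, each run in triplicate.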

## N[C@@H]1C[C@H]1c1ccccc1 (racemic) [tranylcypromine]
  inhibition of ERO1α activity, concentration-response: did not inhibit

— PMC9312093 (ACS Bio & Med Chem Au, 2022)
